An excerpt weighted towards active compounds, which were near 3.9% of everything screened.
GAA850 FXN act – increases GAA850 frataxin promoter reporter activity | activation, % at 6 µM | HEK293 lucGAA850 FXN promoter luciferase reporter, 24 h; percent of 10 µM SAHA response | AID 540364 | 360,000 compounds, 0.56% hits;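 active = activation above the average of all compounds screened plus 3 SD, cutoff fixed separately per campaign, cut at about 7.5% in these data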;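 also: 0% = DMSO wells and 100% = 10 µM SAHA wells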
HIF activator – HIF pathway transcriptional activation. activation, % at 7.5 µM (by protocol). 300,000 compounds, 0.32% hits. U2OS HRE-luciferase reporter, luminescence; normalized: DMSO 0%, desferrioxamine 100%;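 active = mean activation of at least 10% of the iron chelator positive control signal, with at least half of replicates also reaching 10%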
SR-BI DiI inh – inhibitors of mouse SR-BI mediated HDL lipid uptake; 320,000 compounds, 0.96% hits; inhibition, % at 12.5 µM; Q61009; ldlA[mSR-BI] CHO cells, DiI-HDL uptake fluorescence, 3 h;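 active = mean replicate inhibition of at least 70% and a set share of replicates each scoring 70 or more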;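 also: 0% = median of neutral control wells and 100% = median of positive control wells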
SR-BI uptake up – enhances SR-BI lipid uptake from DiI-HDL; activation, % at 12.5 µM; 320,000 compounds, 0.096% hits; CHO ldlA[mSR-BI] cells, DiI-HDL uptake fluorescence, 3 h; 100 = double the neutral-control signal;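 active = mean replicate activation of at least 60% and every replicate at or above 60%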;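 also: 0% = median plate neutral-control signal and 100% = twice that signal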
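Material: SR-BI-overexpressing, LDLR-lacking CHO cells | Dosing: Single compound concentration, delivered by pin transfer | Probe or stimulus: Labelled HDL, 10 µg/mL | Signal: Bottom-read cell fluorescence after medium removal, ex 550/em 595 nm | Schedule: 3 h, 37 °C | Evaluation: HDL uptake via cellular fluorescence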
ABCB6 inh 2 – blocks the human ABCB6 transporter; Q9NP58; 360,000 compounds, 0.19% hits; fluorescence ratio to DMSO, % at 10 µM; K562-ABCB6 porphyrin accumulation, flow cytometry, 1 h; active compounds read low;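 active = fluorescence ratio to DMSO below 75%, the collection mean minus 3 SD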;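 also: signal is porphyrin accumulated inside mitochondria; 100% equals median channel fluorescence of DMSO control wells; lower ratio means ABCB6 inhibition with less porphyrin fluorescence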
Target sequence (Q9NP58 whole entry, looked up): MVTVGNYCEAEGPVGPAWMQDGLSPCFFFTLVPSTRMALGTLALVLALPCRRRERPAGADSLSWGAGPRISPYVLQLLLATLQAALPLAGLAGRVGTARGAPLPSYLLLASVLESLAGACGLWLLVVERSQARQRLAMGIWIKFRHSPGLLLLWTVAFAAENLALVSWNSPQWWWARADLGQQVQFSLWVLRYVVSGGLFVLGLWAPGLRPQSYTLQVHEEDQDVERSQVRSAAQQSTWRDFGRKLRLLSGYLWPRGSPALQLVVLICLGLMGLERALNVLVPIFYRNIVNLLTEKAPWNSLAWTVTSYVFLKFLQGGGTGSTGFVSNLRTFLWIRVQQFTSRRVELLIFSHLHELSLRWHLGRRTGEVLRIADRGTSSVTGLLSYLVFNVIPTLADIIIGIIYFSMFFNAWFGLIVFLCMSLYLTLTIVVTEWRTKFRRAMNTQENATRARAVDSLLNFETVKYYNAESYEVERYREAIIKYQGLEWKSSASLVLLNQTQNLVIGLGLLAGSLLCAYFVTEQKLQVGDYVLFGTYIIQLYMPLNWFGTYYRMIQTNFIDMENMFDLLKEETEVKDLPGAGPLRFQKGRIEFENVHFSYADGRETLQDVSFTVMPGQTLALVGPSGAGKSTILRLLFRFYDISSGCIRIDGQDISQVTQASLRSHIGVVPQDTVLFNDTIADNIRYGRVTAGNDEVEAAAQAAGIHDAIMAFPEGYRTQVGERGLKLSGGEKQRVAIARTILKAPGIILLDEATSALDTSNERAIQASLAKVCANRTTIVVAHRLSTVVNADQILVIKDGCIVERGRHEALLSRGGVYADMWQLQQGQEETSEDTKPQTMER
AHR activator – activators of human aryl hydrocarbon receptor; activation, % at 5 µM; P35869; AID 2796; AHR-responsive luciferase reporter cells, luminescence; 320,000 compounds, 2.5% hits; in the data active = activation above about 47%;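 also: 0% = vehicle wells and 100% = reference agonist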
Active calls of the source: *; i = inactive; · = no result given.

SMILES	GAA850 FXN act	HIF activator	SR-BI DiI inh	SR-BI uptake up	ABCB6 inh 2	AHR activator
CCn1cc(C2=NC(CC(C)C)CO2)c2ccccc21 (configuration not stated)	4.3	0.6	·	·	96.0	66.7*
COc1ccc(NC(=O)N2CCN(c3nc(-c4cccc(OC)c4)cs3)CC2)cc1	0.5	0.7	71.0*	-71.0	104.0	3.7
COc1ccc2oc(=O)c(/C(C)=N/Nc3ccccc3)cc2c1	0.7	-0.1	0.2	-0.2	94.0	60.8*
CCOC(=O)CCC(NC(=O)c1ccc(Nc2nc3ccccc3nc2C(=O)OCC)cc1)C(=O)OCC (configuration not stated)	1.3	·	7.2	-7.2	89.0	·
Fc1ccc(Cn2nnc3ccccc32)cc1	2.1	-0.6	-0.4	0.4	92.0	-0.1
O=C(Nc1ncc2c(n1)-c1ccccc1CC2)c1ccccc1	1.4	1.1	19.7	-19.7	95.0	19.8
Cc1ccc(/C(=N\O)c2oc3c(C)c4oc(=O)cc(C)c4cc3c2C)cc1	1.2	0.0	14.6	-14.6	92.0	-0.4
CC=Cc1cc(OC)c2c(c1)C(C)C(c1ccc(O)c(OC)c1)O2 (configuration not stated)	0.8	·	24.6	-24.6	99.0	·
Cc1cccc2cc3c(NC(=O)C(C)C)nn(C)c3nc12	-0.5	0.0	-7.2	7.2	102.0	72.2*
COc1ccc(OC)c(C2CC(=O)c3c([nH]c(C(=O)OCC4CCCO4)c3C)C2)c1 (configuration not stated)	-1.2	1.9	67.6	-67.6	93.0	9.5
CCOC(=O)C(C(=O)OCC)N(C#N)c1nc(SC)nc(N(C)C)n1	-1.5	0.2	-7.6	7.6	106.0	61.8*
Cc1nc(N2CCCCC2)sc1C(=O)c1ccc(SCCO)c([N+](=O)[O-])c1	0.7	-0.3	77.5*	-77.5	93.0	-2.4
COc1ccc(NC(=O)c2cc(C)cc(C)c2)cc1[N+](=O)[O-]	2.0	0.4	79.6*	-79.6	98.0	39.4
CNC(=O)c1cc2cc(OC)ccc2oc1=O	2.8	0.1	-47.9	47.9	99.0	-3.4
COc1cc(OC)cc(-c2nnc(NC(=O)CCS(=O)(=O)c3ccc(C)cc3)o2)c1	0.0	-0.4	0.6	-0.6	98.0	65.5*
CCOC(=O)c1sc(NC(=O)c2cccc(S(=O)(=O)N3CCc4ccccc43)c2)c(C#N)c1C	-2.0	-0.4	75.5*	-75.5	95.0	7.9
N#CCc1nc(-c2cc3ccccc3oc2=O)cs1	1.2	3.7	-3.5	3.5	98.0	-1.7
COc1ccc(-c2[nH]c3ccccc3c2SCCNC(=O)c2cc3ccccc3oc2=O)cc1	0.1	0.5	35.4	-35.4	101.0	6.0
O=C(N/N=C/c1c(O)ccc2ccccc12)c1ccc(CO)nc1	-5.6	33.7*	42.8	-42.8	99.0	22.9
Cc1cc(/C=C2/NC(=O)N(Cc3ccccc3F)C2=O)c(C)n1C	1.0	-0.2	24.5	-24.5	101.0	76.5*
Cc1noc(C(=O)N(C)c2ccccc2)c1Cl	-0.3	-0.8	-24.0	24.0	420.0	1.9
O=C(c1ccsc1)N1CCCC(N2CCN(c3cccc(C(F)(F)F)c3)CC2)C1 (configuration not stated)	1.6	0.2	17.5	-17.5	94.0	5.7
Cc1cc(=O)oc2c1ccc1oc(/C(=N/O)c3ccccc3)c(C)c12	0.6	0.0	i	515.6*	95.0	0.5
CCC1CCc2c(sc(NC(=O)c3cccnc3)c2C(N)=O)C1 (configuration not stated)	2.2	0.3	76.6*	-58.8	101.0	23.6
CC(C(=O)NCC1CCCCC1)N(C)Cc1ccc(Cl)cc1 (configuration not stated)	0.3	-0.5	11.9	-11.9	97.0	1.1
SMILES	GAA850 FXN act	HIF activator	SR-BI DiI inh	SR-BI uptake up	ABCB6 inh 2	AHR activator
Cc1sc2cc3c(c(C(=O)c4ccccc4)[n+]2c1C)-c1cccc2cccc-3c12	·	11.0*	·	·	·	6.6
NC(=O)c1c(/N=C/c2cccs2)sc2c1CCCC2	3.5	0.8	·	·	100.0	69.8*
Cc1c(N=C/C=C2\N(C)c3ccccc3C2(C)C)c(=O)n(-c2ccccc2)n1C	0.2	-0.7	-5.3	5.3	105.0	1.5
CCS(=O)(=O)c1ccc2oc(Nc3ccc(OC)cc3)nc2c1	5.1	2.4	16.5	-16.5	98.0	33.1
Cc1nn2c(-c3ccc(F)cc3)ccnc2c1Cl	3.0	0.8	1.0	-1.0	100.0	58.2*
CC(C)(C)OC(=O)CN1C(=O)NC2(CCCc3ccccc32)C1=O (configuration not stated)	0.3	0.9	-15.1	15.1	98.0	0.1
COc1c(Cl)cc(Cl)cc1/C=N/NC(=O)c1nnn(-c2nonc2N)c1CN1CCC(C)CC1	2.8	0.0	-2.6	2.6	95.0	1.9
O=S(=O)(c1ccc(Cl)cc1)N1CCC(n2cccc2)CC1	1.8	0.0	13.8	-13.8	93.0	-0.9
COc1c(Br)cc(Br)cc1/C=N/NC(=O)c1ccncc1	-1.0	-1.2	35.6	-35.6	98.0	57.5*
Cc1nc2c3cc(F)ccc3n(Cc3ccc(F)cc3)c2s1	-1.9	1.9	80.2*	-80.2	80.0	2.2
O=C(NCCc1ccccc1)C1CCCN1S(=O)(=O)c1ccc(Cl)cc1 (configuration not stated)	-0.3	0.3	-6.8	6.8	103.0	-0.6
COc1ccc(NC(=O)C(=O)c2cn(CC(=O)N3CCCC3)c3ccccc23)c(OC)c1	-0.4	2.2	72.3*	-72.3	98.0	-0.1
CC1CCC/C(=N/Nc2nc3ccccc3s2)C1 (configuration not stated)	3.4	0.6	13.5	-13.5	88.0	61.5*
O=C(O)c1ccc(N2C(=O)CC(SC(=Nc3ccccc3)Nc3ccccc3)C2=O)cc1 (configuration not stated)	2.7	-0.1	-24.6	24.6	96.0	-0.7
O=C(CCCCCCN1C(=O)c2ccccc2C1=O)Nc1nccs1	0.5	0.1	-9.5	9.5	88.0	6.5
Nc1ccc(-c2nc(-c3ccccc3)nc3ccccc23)cc1	2.8	-2.1	71.5*	-71.5	98.0	7.9
COc1ccc(CN(C)C(C)C(=O)Nc2cccc3ccccc23)cc1 (configuration not stated)	-0.2	-0.2	·	·	100.0	11.1
O=C(O)CSc1nnnn1-c1ccccc1	-2.4	-0.4	-41.1	41.1	93.0	-3.8
CS(=O)(=O)N1CCCC(C(=O)NCc2ccccn2)C1 (configuration not stated)	1.4	0.0	24.3	-24.3	104.0	-0.1
CN1C2=NCCN2C(=O)c2cc(Cl)ccc21	0.8	-0.1	-24.5	24.5	99.0	59.1*
Cc1cc(NC(=O)c2cc3cccc([N+](=O)[O-])c3[nH]2)ccc1F	2.4	2.8	77.4*	-77.4	103.0	64.8*
CCCc1ccc(OCc2ccc(C(=O)NCc3cccnc3)o2)c(OC)c1	0.5	0.7	20.1	-20.1	100.0	50.5*
COc1cccc2sc(Nc3nnc(-c4ccccc4Cl)o3)nc12	-4.0	0.4	22.8	-22.8	98.0	62.6*
CC1=C(C(=O)OCc2ccccc2)C(c2ccccc2Cl)NC(=O)N1CCCC(=O)O (configuration not stated)	1.6	-0.9	-11.0	11.0	98.0	-0.5
CC(C)(C)c1ccc(C(=O)Nc2ncn[nH]2)cc1	4.1	3.3	-6.6	6.6	93.0	69.7*

High-throughput results as filed in PubChem BioAssay.
